From PMC4608253 (Journal of chromatography. B, Analytical technologies in …, 2015)
Read-outs that look alike come from different tables or passages of the source.

What was measured:
[1] = type: physicochemical, mice; details: for Accuracy (RE, %) 25°C for 6 h / Accuracy (RE, %) Frozen for 30 days: stability in mice plasma/blood QC sample; for Accuracy (RE, %) Frozen for 30 days: −80°C; for Accuracy (RE, %) 4°C for 24 h: stability, extracted QC sample in auto-sampler
Summary of the method: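 Blank mouse blood spiked with analytes and vitamin C, then extracted with methanol containing daidzein internal standard (0.5 μM) by 1 min vortex. Spun at 20,000 × g for 15 min and dried under air. Three replicates per QC level were held unextracted at 25°C for 6 h, at −80°C for 30 days, or extracted in the 4°C autosampler for 24 h. Analysed by UPLC-MS/MS (C18, formic acid/acetonitrile, positive MRM); accuracy as RE.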

in vivo = type: in vivo, A/J mice; details: for Tmax / AUC(0-inf) / AUC(0-t) / Cmax / half-life: male, A/J, mouse, whole blood, po; for detected in the blood: mice, oral XCHT extract 0.5 g/kg; for concentration in the PK study: A/J mice, oral XCHT 500 mg/kg, blood

Row | Accuracy (RE, %) 25°C for 6 h ([1]; spiked concentration 3.9) | Accuracy (RE, %) 25°C for 6 h ([1]; spiked concentration 62.5) | Accuracy (RE, %) Frozen for 30 days ([1]; spiked concentration 3.9) | Accuracy (RE, %) Frozen for 30 days ([1]; spiked concentration 62.5) | Accuracy (RE, %) 4°C for 24 h ([1]; spiked concentration 3.9) | Accuracy (RE, %) 4°C for 24 h ([1]; spiked concentration 62.5) | Compound | Accuracy (RE, %) 25°C for 6 h ([1]; spiked concentration 500) | Accuracy (RE, %) Frozen for 30 days ([1]; spiked concentration 500) | Accuracy (RE, %) 4°C for 24 h ([1]; spiked concentration 500) | AUC(0-inf) (in vivo; 500 mg/kg) | AUC(0-t) (in vivo; 500 mg/kg) | Cmax (in vivo; 500 mg/kg) | half-life (in vivo; 500 mg/kg) | detected in the blood (in vivo) | Accuracy (RE, %) 25°C for 6 h ([1]; spiked concentration 0.488) | Accuracy (RE, %) Frozen for 30 days ([1]; spiked concentration 0.488) | Accuracy (RE, %) 4°C for 24 h ([1]; spiked concentration 0.488) | other results
1 | 2.8% | −2.3% | 4.4% | −12.1% | 2.6% | −8.4% | CCCCC[C@H](O)CC(=O)CCc1ccc(O)c(OC)c1 [(6)-Gingerol, 6-gingernol] | −1.0% | 1.2% | 2% |  |  |  |  |  |  |  |  | 
2 | 8.0% | 11.8% | 13.5% | 13% | −8.9% | 13.6% | COc1ccc(-c2coc3cc(O)ccc3c2=O)cc1 [Formononetin, formononetin] | −10.9% | 4.9% | 5% |  |  |  |  |  |  |  |  | 
3 | 2.1% | 1.6% | 6.9% | 14.0% | 5.4% | 12% | CC1(C)[C@@H](O)CC[C@]2(C)[C@H]3C(=O)C=C4[C@@H]5C[C@@](C)(C(=O)O)CC[C@]5(C)CC[C@@]4(C)[C@]3(C)CC[C@@H]12 [GA, glycyrrhetinic acid] | 8.1% | 13.5% | 14.6% | 3.3 ± 1.18 µM·h | 3.3 ± 1.18 µM·h | 263 ± 87.3 nM | 4.77 ± 1.93 h |  |  |  |  | Cmax (in vivo; 0.5 g/kg): 263 ± 87.3 nM; Tmax (in vivo; 0.5 g/kg): 7.25 ± 5.5 h
4 |  | 5.5% |  | 13.8% |  | 15% | O=C1C[C@@H](c2ccc(O[C@@H]3O[C@H](CO)[C@@H](O)[C@H](O)[C@H]3O)cc2)Oc2cc(O)ccc21 [Liquiritin] | 12.7% | 10.9% | 12.8% | 0.137 ± 0.0417 µM·h | 0.137 ± 0.0417 µM·h | 48.7 ± 38.2 nM | 9.33 ± 3.42 h | detected | 7.3% | 13.9% | 14.4% | 
5 |  |  |  |  |  |  | CC(C)=CCC[C@](C)(O)[C@H]1CC[C@]2(C)[C@@H]1[C@H](O)C[C@@H]1[C@@]3(C)CC[C@H](O[C@@H]4O[C@H](CO)[C@@H](O)[C@H](O)[C@H]4O[C@@H]4O[C@H](CO)[C@@H](O)[C@H](O)[C@H]4O)C(C)(C)[C@@H]3CC[C@]12C [Rg3, ginsenoside Rg3] | −4.3% | 0.4% | 0.4% |  |  |  |  |  | 9.2% | 8.0% | 1.57% | concentration in the PK study (in vivo; time 5 min): 1.33±0.48; concentration in the PK study (in vivo; time 30 min): 3.74±3.73; concentration in the PK study (in vivo; time 360 min): 1.61±0.53; Accuracy (RE, %) 25°C for 6 h ([1]; spiked concentration 6.25): 9.2%; Accuracy (RE, %) Frozen for 30 days ([1]; spiked concentration 6.25): 8.0%; Accuracy (RE, %) 4°C for 24 h ([1]; spiked concentration 6.25): 8.64%
6 | −4.8% | −12.9% | −2.6% | 4.8% | −1.3% | 5.12% | O=c1c(O)c(-c2ccc(O)c(O)c2)oc2cc(O)cc(O)c12 [quercetin, quecertin] | 10.1% | 14.7% | 14.72% |  |  |  |  |  |  |  |  | 
7 |  |  |  |  |  |  | C[C@@H]1O[C@@H](OC[C@H]2O[C@@H](Oc3c(-c4ccc(O)c(O)c4)oc4cc(O)cc(O)c4c3=O)[C@H](O)[C@@H](O)[C@@H]2O)[C@H](O)[C@H](O)[C@H]1O [rutin] |  |  |  |  |  |  |  |  |  |  |  | Accuracy (RE, %) 25°C for 6 h ([1]; spiked concentration 0.049): 13.2%; Accuracy (RE, %) 25°C for 6 h ([1]; spiked concentration 6.25): 3.1%; Accuracy (RE, %) 25°C for 6 h ([1]; spiked concentration 50): 6.3%; Accuracy (RE, %) Frozen for 30 days ([1]; spiked concentration 0.049): 8.3%; Accuracy (RE, %) Frozen for 30 days ([1]; spiked concentration 6.25): 8.5%; Accuracy (RE, %) Frozen for 30 days ([1]; spiked concentration 50): 7.9%; Accuracy (RE, %) 4°C for 24 h ([1]; spiked concentration 0.049): 9.3%; Accuracy (RE, %) 4°C for 24 h ([1]; spiked concentration 6.25): 12.7%; Accuracy (RE, %) 4°C for 24 h ([1]; spiked concentration 50): 12.1%
8 | 7.5% | −8.6% | −5.9% | −0.9% | 4.6% | −1% | COc1cc(CCC(C)=O)ccc1O [zingerone] | −14.6% | 12.7% | 11.4% |  |  |  |  |  |  |  |  | 

Row | Compound | Accuracy (RE, %) 25°C for 6 h ([1]; spiked concentration 3.9) | Accuracy (RE, %) 25°C for 6 h ([1]; spiked concentration 62.5) | Accuracy (RE, %) Frozen for 30 days ([1]; spiked concentration 3.9) | Accuracy (RE, %) Frozen for 30 days ([1]; spiked concentration 62.5) | Accuracy (RE, %) 4°C for 24 h ([1]; spiked concentration 3.9) | Accuracy (RE, %) 4°C for 24 h ([1]; spiked concentration 62.5) | Accuracy (RE, %) 25°C for 6 h ([1]; spiked concentration 500) | Accuracy (RE, %) Frozen for 30 days ([1]; spiked concentration 500) | Accuracy (RE, %) 4°C for 24 h ([1]; spiked concentration 500) | AUC(0-inf) (in vivo; 500 mg/kg) | AUC(0-t) (in vivo; 500 mg/kg) | Cmax (in vivo; 500 mg/kg) | half-life (in vivo; 500 mg/kg) | detected in the blood (in vivo) | Accuracy (RE, %) 25°C for 6 h ([1]; spiked concentration 0.488) | Accuracy (RE, %) Frozen for 30 days ([1]; spiked concentration 0.488) | Accuracy (RE, %) 4°C for 24 h ([1]; spiked concentration 0.488) | other results
9 | O=c1cc(-c2ccccc2)oc2cc(O)c(O)c(O)c12 [Baicalein, baicalein] | 10.3% | 9.9% | −11.4% | −14.5% | 12.3% | −14% | 0.7% | 9% | 13.1% | 0.119 ± 0.0338 µM·h | 0.0854 ± 0.026 µM·h | 32.7 ± 15 nM | 6.85 ± 4.32 h | detected |  |  |  | Tmax (in vivo; 0.5 g/kg): 0.083 h; Tmax (in vivo; 500 mg/kg): 0.083 h
10 | O=C(O)[C@H]1O[C@@H](Oc2cc3oc(-c4ccccc4)cc(=O)c3c(O)c2O)[C@H](O)[C@@H](O)[C@@H]1O [Baicalin, baicalin] | −5.7% | −5.3% | 6.7% | 14.1% | 3.8% | 14.8% | 1.1% | 4.9% | 5.2% | 9.71 ± 0.709 µM·h | 8.96 ± 2.08 µM·h | 787 ± 123 nM | 3.11 ± 0.95 h | detected |  |  |  | Tmax (in vivo; 0.5 g/kg): 2.13 ± 1.18 h; Tmax (in vivo; 500 mg/kg): 2.57 h
11 | CC(C)=CCC[C@](C)(O[C@@H]1O[C@H](CO)[C@@H](O)[C@H](O)[C@H]1O)[C@H]1CC[C@]2(C)[C@@H]1[C@H](O)C[C@@H]1[C@@]3(C)CC[C@H](O[C@@H]4O[C@H](CO)[C@@H](O)[C@H](O)[C@H]4O[C@@H]4O[C@H](CO)[C@@H](O)[C@H](O)[C@H]4O)C(C)(C)[C@@H]3CC[C@]12C [Rd, Ginsenoside Rd] |  | −3.7% |  | 11.4% |  | 12.8% | −7.1% | 12.2% | 12.3% |  |  |  |  |  | 13.3% | 11.6% | −4% | concentration in the PK study (in vivo; time 360 min): 5.07±6.67; concentration in the PK study (in vivo; time 720 min): 6.23±7.96; concentration in the PK study (in vivo; time 1440 min): 5.20±7.64
12 | CC(C)=CCC[C@](C)(O[C@@H]1O[C@H](CO)[C@@H](O)[C@H](O)[C@H]1O)[C@H]1CC[C@]2(C)[C@@H]1[C@H](O)C[C@@H]1[C@@]3(C)CC[C@H](O)C(C)(C)[C@@H]3[C@@H](O[C@@H]3O[C@H](CO)[C@@H](O)[C@H](O)[C@H]3O[C@@H]3O[C@@H](C)[C@H](O)[C@@H](O)[C@H]3O)C[C@]12C [Re, ginsenoside Re] | 10.1% | 8.8% | 10.4% | 9.7% | −5.4% | 13.76% | −0.3% | 8.9% | 9.7% | 0.045 ± 0.0289 µM·h | 0.0423 ± 0.0265 µM·h | 50.2 ± 40.1 nM | 2.72 ± 2.15 h | detected |  |  |  | Tmax (in vivo; 500 mg/kg): 0.25 h
13 | CC(C)=CCC[C@](C)(O[C@@H]1O[C@H](CO)[C@@H](O)[C@H](O)[C@H]1O)[C@H]1CC[C@]2(C)[C@@H]1[C@H](O)C[C@@H]1[C@@]3(C)CC[C@H](O)C(C)(C)[C@@H]3[C@@H](O[C@@H]3O[C@H](CO)[C@@H](O)[C@H](O)[C@H]3O)C[C@]12C [Rg1, ginsenoside Rg1] |  | 7.4% |  | 9.2% |  | 10.1% | 8.5% | 12.5% | 12.12% |  |  |  |  |  | 14.8% | 7.2% | 4.7% | concentration in the PK study (in vivo; time 15 min): 0.80±0.50; concentration in the PK study (in vivo; time 480 min): 1.16±0.29
